Measured values published in ChEMBL document CHEMBL1132072, “Synthesis, in vitro cytotoxicity and in vivo anti-inflammatory activity of long chain 3-amino-1,2-diols” (Bioorg Med Chem Lett, 1999).

Key:
Rattus norvegicus [1] = assay: In vivo anti-inflammatory activity against carrageenan-induced paw edema assay in rats at dose 0.11 mM/kg; format: functional
A2780 = assay: In vitro inhibitory activity against human ovarian cancer A2780 cell line; format: functional, cell-based
How it was run: (§1)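 Monolayer cultures in RPMI 1640 with 5% heat-inactivated FCS and 2 mM L-glutamine, 37 °C, 5% CO2. Seeded at 5,000–20,000 cells/well according to doubling time, in gentamicin-containing medium. Compounds dissolved in DMSO and tested at five 10-fold dilutions from a top final concentration of 10⁻⁴ M for 72 h. Cells were TCA-fixed and stained with SRB, with OD read at 492 nm (NCI protocol). IC50 is the concentration giving 50% growth inhibition.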

Colon 26 = assay: In vitro inhibitory activity against murine colon carcinoma C26-10 cell line; format: functional, cell-based; settings: Mus musculus; how it was run: as §1
H322 = assay: In vitro inhibitory activity against H322 human NSCLC cell line; format: functional, cell-based; settings: NCI-H322; how it was run: as §1
[2] = system: Lewis lung carcinoma cell line; assay: In vitro inhibitory activity against LL murine NSCLC cell line;; format: functional, cell-based; settings: Mus musculus; how it was run: as §1
UMSCC22B = assay: In vitro inhibitory activity against human and neck squamous cell carcinoma UMSCC-22B cell line; format: functional, cell-based; how it was run: as §1
WiDr = assay: In vitro inhibitory activity against human colon carcinoma WiDr cell line;; format: functional, cell-based; how it was run: as §1
Rattus norvegicus [3] = assay: In vivo anti-inflammatory activity against carrageenan-induced paw edema assay in rats at dose 0.15 mM/kg; format: functional
How it was run: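 Fisher 344 rats of either sex, excluding pregnant females, six animals per group with two groups per compound. Edema induced by intradermal injection of 0.1 mL of 2% carrageenin (type K100) in saline into the right paw. Compound given ip as a single 0.15 mmol/kg dose at the same time. Paw edema measured 3.5 h later. Indomethacin served as the reference drug.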

IC50 (A2780) | IC50 (Colon 26) | IC50 (H322) | IC50 [2] | IC50 (UMSCC22B) | IC50 (WiDr) | Compound | Inhibition (Rattus norvegicus [1]) | Inhibition (Rattus norvegicus [3])
32.8 µM | 21.5 µM | 24.4 µM | 10.6 µM | 3.5 µM | 13.3 µM | CCCCCCCCCCCCCCCCCC[C@@H](N)[C@@H](O)CO | – | 80.04%
2.71 µM | 3.97 µM | 1.71 µM | 3.47 µM | 2.34 µM | 3.47 µM | CCCCCCCCCCCCCCCCCC[C@H](N)[C@H](O)CO | – | 79.6%

Second part, the molecule before the results:

Compound | IC50 (A2780) | IC50 (Colon 26) | IC50 (H322) | IC50 [2] | IC50 (UMSCC22B) | IC50 (WiDr) | Inhibition (Rattus norvegicus [1]) | Inhibition (Rattus norvegicus [3])
COc1ccc2c(c1)c(CC(=O)O)c(C)n2C(=O)c1ccc(Cl)cc1 [INDOMETHACIN] | – | – | – | – | – | – | 53.3% | –
CCCCCCCCCCCCCCC(N)CN (stereo not drawn) | 2.79 µM | 3.3 µM | 2.94 µM | 2.93 µM | 1.89 µM | 24.2 µM | – | 93.5%
CCCCCCCCCCCCCC[C@H](N)[C@H](O)CO | 2.66 µM | 3.68 µM | 1.45 µM | 2.86 µM | 1.89 µM | 2.76 µM | – | 81.1%
CCCCCCCCCCCCCC[C@H](NC(=O)OC(C)(C)C)[C@H](O)CO | 30.4 µM | 29.3 µM | 18 µM | 24.2 µM | 23.8 µM | 20.8 µM | – | 45.2%
CCCCCCCCCCCCCC[C@@H](N)[C@@H](O)CO | 2.63 µM | 3.58 µM | 1.52 µM | 1.87 µM | 2.49 µM | 2.99 µM | – | 85.3%
